Published values from different studies.
Compare with care: the assays were run in different laboratories.
ALK L1196M: ALK tyrosine kinase receptor (ALK, Homo sapiens, UniProt Q9UM73, L1196M)
ALK: ALK tyrosine kinase receptor (ALK, Homo sapiens, UniProt Q9UM73)

| SMILES | target | effect on | action | technique | tested at | endpoint | value |
| --- | --- | --- | --- | --- | --- | --- | --- |
| C[C@@]1(Cc2ccc(C#N)cc2)C(=O)N(c2cc(Cl)cc(Cl)c2)c2ncc(C(=O)NC3(c4nc(C5CCC5)no4)CC3)n21 | ALK L1196M | cell-free assay | – | competition with immobilised ligand | 1 µM | remaining binding | 100% |
| Cc1[nH]c(/C=C2\C(=O)Nc3ccc(F)cc32)c(C)c1C(=O)N[C@H]1CCN(C(=O)N(C)C)C1 | ALK | enzyme activity | inhibitor | – | 1 µM | remaining activity | 73% |
| COc1ccc2c(c1)O[C@@H](c1ccc(OC)c(OC)c1)C[C@H]2NC(=O)C1(c2ccc3c(c2)OC(F)(F)O3)CC1 | ALK | cell-free assay | – | competition with immobilised ligand | 1 µM | remaining binding | 100% |
| COc1cc2nccc(Oc3ccc(NC(=O)c4c5n(n(-c6ccc(F)cc6)c4=O)CCCC5)cc3)c2cc1OC | ALK | enzyme activity | inhibitor | – | 0.1 µM | inhibition | -23% |
| Cn1nc(C(=O)NCc2ccc(C(=O)O)cc2)cc1-c1ccc2[nH]ccc2c1 | ALK L1196M | cell-free assay | – | competition with immobilised ligand | 0.1 µM | remaining binding | 100% |
| COc1cc2c(N3CCN(C(=O)Nc4ccc(OC(C)C)cc4)CC3)ncnc2cc1OCCCN1CCCCC1 | ALK | cell-free assay | – | – | 0.5 µM | remaining signal | 103% |
| Nc1ncnc2occ(-c3ccc(NC(=O)Nc4cc(C(F)(F)F)ccc4F)cc3)c12 | ALK L1196M | cell-free assay | – | – | 20 µM | remaining signal | 1.8% |
| Cc1ccc(Nc2nccc(N(C)c3ccc4c(C)n(C)nc4c3)n2)cc1S(N)(=O)=O | ALK | enzyme activity | inhibitor | – | 10 µM | inhibition | 79% |
| CS(=O)(=O)Nc1cccc(-c2csc(NC(=O)CSc3nc4nccnc4c(=O)n3CCc3ccccc3)n2)c1 | ALK | enzyme activity | inhibitor | – | 10 µM | inhibition | 9% |
| C[C@H]1CCN(c2nccc(-c3cnn4ncccc34)n2)C1 | ALK L1196M | binding | – | – | 1 µM | remaining binding | 100% |
| CCCCN(CCCC)C(=O)CN1C[C@H](c2cc(OC)c3c(c2)OCO3)[C@@H](C(=O)O)[C@@H]1CC(C)(C)CCC | ALK L1196M | cell-free assay | – | competition with immobilised ligand | 1 µM | remaining binding | 100% |
| Cc1ccc(C(=O)Nc2ccc(CN3CCN(C)CC3)c(C(F)(F)F)c2)cc1C#Cc1cnc2cccnn12 | ALK L1196M | cell-free assay | – | – | 23.5 nM | remaining signal | 99% |
| CN(C(=O)c1ccccc1)c1cc(N(C)c2ccc3c(c2)CCc2ccc(C(=O)NCCN4CCOCC4)cc2C3=O)ccc1F | ALK L1196M | cell-free assay | – | competition with immobilised ligand | 1 µM | remaining binding | 100% |
| O=C1NC(=O)c2cc(Nc3ccc(F)cc3)c(Nc3ccc(F)cc3)cc21 | ALK | cell-free assay | – | – | 0.5 µM | remaining signal | 92.6% |
| CNCc1ccc(-c2cc(-c3nc(-c4ccc(S(=O)(=O)C(C)C)cc4)cnc3N)on2)cc1 | ALK | enzyme activity | inhibitor | – | 0.4 µM | inhibition | 2% |
| CN(C)c1ncc(F)c(-c2cnn3ncccc23)n1 | ALK L1196M | binding | – | – | 1 µM | remaining binding | 59% |
| C[C@H](c1ccnc(Nc2nc3ccc(-c4cc(N(C)C)ncn4)cc3[nH]2)c1)N1CCN(C(=O)CC(F)(F)F)CC1 | ALK L1196M | cell-free assay | – | competition with immobilised ligand | 0.1 µM | remaining binding | 100% |
| CN(CCCC(F)(F)F)c1nccc(-c2cnn3ncccc23)n1 | ALK L1196M | binding | – | – | 1 µM | remaining binding | 100% |
| O=C(NCc1ncc(C(F)(F)F)cc1Cl)c1ccc2c(c1)C1(CCS(=O)(=O)CC1)[C@@H](C1CC1)N2S(=O)(=O)c1ccc(F)cc1 | ALK tyrosine kinase receptor (ALK, Homo sapiens, UniProt Q9UM73, C1156Y) | cell-free assay | – | competition with immobilised ligand | 1 µM | remaining binding | 100% |
| O=C(Nc1cnn(-c2csc(C(=O)NC3COC3)c2)c1)Nc1c(F)cccc1Cl | ALK | enzyme activity | inhibitor | – | 5 µM | remaining activity | 89.2% |
| CC/C(=N\NC(=O)NCc1cccc(O)c1)c1ccc(O)c(C)c1O | ALK tyrosine kinase receptor (ALK, Homo sapiens, UniProt Q9UM73, R1275Q) | enzyme activity | inhibitor | – | 0.1 µM | inhibition | 4.8% |
